The source made the active and inactive calls. No cut-off for these calls is given here. A value given as a limit tells only on which side of the number the result lay.

Assay [1] deals with T1, Putative casein kinase I (Leishmania major) (UniProt O96999).
T1 sequence (whole entry): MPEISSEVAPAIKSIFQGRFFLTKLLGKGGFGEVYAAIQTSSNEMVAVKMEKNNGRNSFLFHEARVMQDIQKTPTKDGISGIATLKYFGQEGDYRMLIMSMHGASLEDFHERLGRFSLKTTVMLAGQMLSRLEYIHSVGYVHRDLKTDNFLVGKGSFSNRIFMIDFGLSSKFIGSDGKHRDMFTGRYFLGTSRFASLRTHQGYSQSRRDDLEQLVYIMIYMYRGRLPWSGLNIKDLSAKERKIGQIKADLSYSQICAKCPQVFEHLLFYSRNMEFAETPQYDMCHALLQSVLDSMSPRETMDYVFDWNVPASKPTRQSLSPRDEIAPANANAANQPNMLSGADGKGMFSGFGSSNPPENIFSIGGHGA
The assay can be described thus: Inhibition of Leishmania major CK1 assessed as residual activity at 16 uM relative to control.

Another assay deals with Pseudomonas aeruginosa. The assay can be described thus: Antibacterial activity against Pseudomonas aeruginosa ATCC […] at 2 to 256 ug/ml measured after 24 hrs. The format is functional, organism-based. The method in brief: (§1)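 Stock: 2.7 mg compound in 100 µL DMSO, then diluted with 900 µL distilled water. Working solutions at 256, 128, 64, 32, 16, 8, 4 and 2 µg/mL; 20 µL of each went into 178 µL Mueller-Hinton broth. Inoculum: 2 µL overnight culture at 0.5 McFarland (1.5*10⁸ CFU/mL). Controls: DMSO–water growth and sterility. Incubation 24 h at 37 °C; wells scored by eye as clear or turbid.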

The next assay relates to Klebsiella pneumoniae. The assay can be described thus: Antibacterial activity against Klebsiella pneumoniae ATCC 700603 at 2 to 256 ug/ml measured after 24 hrs. Format: functional, organism-based. The method in brief: as §1
The test system of a further assay is Escherichia coli. The assay can be described thus: Antibacterial activity against Escherichia coli ATCC 35218 at 2 to 256 ug/ml measured after 24 hrs. The format is functional, organism-based. The essentials:
as §1

For another assay, the system named is Streptococcus pneumoniae. Description: Antibacterial activity against Streptococcus pneumoniae ATCC 49619 at 2 to 256 ug/ml measured after 24 hrs. Format: functional, organism-based. The essentials:
as §1

The target in assay [2] is Dual specificity tyrosine-phosphorylation-regulated kinase 1A (Rattus norvegicus) (UniProt Q63470). The assay can be described thus: Inhibition of rat DYRK1A assessed as residual activity at 16 uM relative to control.
The test system of the next assay is Enterococcus faecalis. Description: Antibacterial activity against Enterococcus faecalis ATCC 29212 at 2 to 256 ug/ml measured after 24 hrs. Format: functional, organism-based. The method in brief:
as §1

In assay [3] the target is CDK9/cyclin T1 (Homo sapiens) (UniProt O60563+P50750). Description: Inhibition of human CDK9/Cyclin T assessed as residual activity at 16 uM relative to control. The format is protein-complex assay.
Assay [4] has as its target T2, Serine/threonine-protein kinase haspin (Homo sapiens) (UniProt Q8TF76).
T2 sequence (whole entry): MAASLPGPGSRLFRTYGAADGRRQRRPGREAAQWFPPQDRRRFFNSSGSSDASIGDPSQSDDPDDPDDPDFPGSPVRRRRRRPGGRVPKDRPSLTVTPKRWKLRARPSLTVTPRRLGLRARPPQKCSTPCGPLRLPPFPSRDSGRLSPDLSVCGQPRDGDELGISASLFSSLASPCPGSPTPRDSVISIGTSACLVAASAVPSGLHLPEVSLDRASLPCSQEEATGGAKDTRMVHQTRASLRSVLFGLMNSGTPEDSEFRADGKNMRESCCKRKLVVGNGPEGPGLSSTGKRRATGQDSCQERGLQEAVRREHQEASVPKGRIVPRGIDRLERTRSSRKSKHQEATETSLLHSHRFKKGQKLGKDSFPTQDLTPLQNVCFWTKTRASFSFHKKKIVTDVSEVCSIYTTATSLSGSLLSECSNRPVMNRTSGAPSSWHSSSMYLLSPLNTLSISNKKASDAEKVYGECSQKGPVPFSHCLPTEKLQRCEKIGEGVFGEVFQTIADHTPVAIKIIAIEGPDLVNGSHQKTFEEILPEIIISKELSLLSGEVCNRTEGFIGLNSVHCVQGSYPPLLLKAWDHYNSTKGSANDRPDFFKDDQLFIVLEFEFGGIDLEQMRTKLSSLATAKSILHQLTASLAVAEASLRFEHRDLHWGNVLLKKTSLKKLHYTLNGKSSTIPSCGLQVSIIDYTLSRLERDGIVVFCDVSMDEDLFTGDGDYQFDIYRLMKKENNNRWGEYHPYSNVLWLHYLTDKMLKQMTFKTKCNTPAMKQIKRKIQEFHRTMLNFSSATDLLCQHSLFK
Description: Inhibition of human haspin assessed as residual activity at 16 uM relative to control.

The target in assay [5] is Glycogen synthase kinase-3 (Sus scrofa) (UniProt B2LUN4+I6LNT8). Description: Inhibition of pig GSK3 alpha/beta assessed as residual activity at 16 uM relative to control. Format: protein assay.
For assay [6], the target named is Cyclin-dependent kinase 5/CDK5 activator 1 (Homo sapiens) (UniProt Q00535+Q15078). Description: Inhibition of human CDK5/p25 assessed as residual activity at 16 uM relative to control. The format is protein-complex assay.
Assay [7] addresses Receptor-interacting serine/threonine-protein kinase 3 (Homo sapiens) (UniProt Q9Y572). Description: Inhibition of human RIPK3 assessed as residual activity at 16 uM relative to control.
Assay [8] has as its target Aurora kinase B (Homo sapiens) (UniProt Q96GD4). The assay can be described thus: Inhibition of human Aurora-B assessed as residual activity at 16 uM relative to control.
Assay [9] deals with CDK2/Cyclin A2 (Homo sapiens) (UniProt P24941+P20248). The assay can be described thus: Inhibition of human CDK2/Cyclin A assessed as residual activity at 16 uM relative to control. The format is protein-complex assay.
For a further assay, the system named is Leishmania donovani. The assay can be described thus: Inhibition of Leishmania donovani TLK assessed as residual activity at 16 uM relative to control.
The next assay has as its system HCT-116. The assay can be described thus: Cytotoxicity against human HCT116 cells up to 100 uM. Format: functional, cell-based.
The test system of the next assay is U-87 MG. Description: Cytotoxicity against human U87MG cells up to 100 uM. Format: functional, cell-based. To be noted: U-87MG ATCC.
The target in assay [10] is Serine/threonine-protein kinase pim-1 (Homo sapiens) (UniProt P11309). The assay can be described thus: Inhibition of human Pim1 assessed as residual activity at 16 uM relative to control.
Serine/threonine-protein kinase pim-1 (Homo sapiens), sequence (P11309 whole entry, looked up): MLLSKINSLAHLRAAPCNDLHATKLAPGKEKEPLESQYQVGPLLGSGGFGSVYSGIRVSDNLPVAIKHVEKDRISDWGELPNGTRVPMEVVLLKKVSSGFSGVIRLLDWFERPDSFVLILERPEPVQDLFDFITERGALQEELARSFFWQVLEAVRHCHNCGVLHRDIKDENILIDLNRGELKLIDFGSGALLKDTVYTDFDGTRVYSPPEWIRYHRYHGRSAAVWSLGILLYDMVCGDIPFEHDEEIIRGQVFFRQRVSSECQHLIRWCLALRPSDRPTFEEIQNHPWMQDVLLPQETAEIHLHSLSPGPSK

Aurora kinase B (Homo sapiens), sequence (Q96GD4 whole entry): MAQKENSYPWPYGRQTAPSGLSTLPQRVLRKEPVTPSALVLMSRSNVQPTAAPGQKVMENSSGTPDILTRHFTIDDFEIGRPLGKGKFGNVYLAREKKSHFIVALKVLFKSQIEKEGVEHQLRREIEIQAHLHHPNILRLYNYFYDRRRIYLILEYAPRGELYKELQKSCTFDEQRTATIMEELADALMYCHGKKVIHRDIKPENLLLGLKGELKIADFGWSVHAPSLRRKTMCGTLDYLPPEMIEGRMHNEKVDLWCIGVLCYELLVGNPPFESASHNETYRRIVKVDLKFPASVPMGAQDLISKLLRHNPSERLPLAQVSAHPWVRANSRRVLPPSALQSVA
Cyclin-dependent kinase 5/CDK5 activator 1 (Homo sapiens), sequence (Q00535 whole entry): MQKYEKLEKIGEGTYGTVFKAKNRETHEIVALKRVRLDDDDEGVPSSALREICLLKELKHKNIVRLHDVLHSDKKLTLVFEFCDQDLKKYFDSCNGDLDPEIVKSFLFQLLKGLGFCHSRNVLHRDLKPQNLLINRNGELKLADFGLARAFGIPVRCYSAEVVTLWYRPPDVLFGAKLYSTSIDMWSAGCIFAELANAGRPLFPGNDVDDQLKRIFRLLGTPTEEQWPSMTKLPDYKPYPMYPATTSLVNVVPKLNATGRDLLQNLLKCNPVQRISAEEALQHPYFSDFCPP
Cyclin-dependent kinase 5/CDK5 activator 1 (Homo sapiens), sequence (Q15078 99-307 partner limits assumed): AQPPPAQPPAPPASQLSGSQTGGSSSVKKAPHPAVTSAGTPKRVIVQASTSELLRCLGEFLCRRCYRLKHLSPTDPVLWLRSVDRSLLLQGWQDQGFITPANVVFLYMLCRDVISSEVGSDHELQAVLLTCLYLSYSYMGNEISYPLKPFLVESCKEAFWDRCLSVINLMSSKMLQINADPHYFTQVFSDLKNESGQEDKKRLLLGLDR
Receptor-interacting serine/threonine-protein kinase 3 (Homo sapiens), sequence (Q9Y572 whole entry, looked up): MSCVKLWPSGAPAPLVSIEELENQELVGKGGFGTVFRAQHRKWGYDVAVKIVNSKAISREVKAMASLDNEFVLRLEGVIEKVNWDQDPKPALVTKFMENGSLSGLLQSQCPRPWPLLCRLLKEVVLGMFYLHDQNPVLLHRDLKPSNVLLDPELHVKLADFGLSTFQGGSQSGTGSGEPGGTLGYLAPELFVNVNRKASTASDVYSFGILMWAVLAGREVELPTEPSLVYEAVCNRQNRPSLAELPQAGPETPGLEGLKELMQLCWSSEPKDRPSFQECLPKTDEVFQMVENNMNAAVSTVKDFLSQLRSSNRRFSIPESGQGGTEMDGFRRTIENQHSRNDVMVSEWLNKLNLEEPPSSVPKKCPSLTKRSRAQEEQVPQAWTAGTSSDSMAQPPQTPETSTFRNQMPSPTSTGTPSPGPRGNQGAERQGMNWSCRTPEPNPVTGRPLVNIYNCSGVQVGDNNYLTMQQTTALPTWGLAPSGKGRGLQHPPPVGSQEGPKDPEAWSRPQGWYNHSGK

Consider `O=C1OC2(C(=O)Nc3ccccc32)C2=C1NCCS2(=O)=O` (stereo not drawn), for which the Activity in [1], in assay [2], in assay [3], in assay [4], in [5] and in [6] was above 60% throughout. The Activity (in [7]; in assay [8]; in [9]; in the assay with Leishmania donovani; in assay [10]) was above 60% in each case. Moreover, the result in the assay with Pseudomonas aeruginosa, with Klebsiella pneumoniae, in the assay on Escherichia coli, in the assay on Streptococcus pneumoniae, in the assay with Enterococcus faecalis and with HCT-116 was inactive. Further, the result in the assay with U-87 MG was inactive.

(Values after ChEMBL document CHEMBL4118034, “Orbicularisine: A Spiro-Indolothiazine Isolated from Gills of the Tropical Bivalve Codakia orbicularis” (J Nat Prod, 2017).)
